# G6PDH counter – L. mesenteroides G6PDH inhibitors, counter-screen for G6PDH-coupled screening assays, biochemical, Leuconostoc mesenteroides enzyme. hit rate 0.12% among 200,000. Purified L. mesenteroides G6PDH, diaphorase/resazurin coupled fluorescence, 45 min. inhibition, % at 5 µM. glucose-6-phosphate dehydrogenase [Leuconostoc mesenteroides]; in the data active = inhibition above about 50%
# Diaph act CS – compounds boosting diaphorase resazurin reduction – biochemical, uHTS, resorufin fluorescence, counter-screen for diaphorase-coupled primary assays, primary screen; hit rate 0.005% among 190,000; activation factor at 20 µM; AID 1229, 2008; Diaphorase/resazurin coupled assay, 16 min; hits give high values; 1 = vehicle wells, 0 = NADH-free wells;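 active = diaphorase activity raised at least twofold by the compound at 20 µM; inactive = activation factor below 2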
#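 Material: Clostridium kluyveri diaphorase, purified enzyme; Quantity: enzyme 0.07 U/mL final; Medium: HEPES pH 7.4 buffer with MgCl2 and Tween 20; Dosing: single compound dose of 20 µM, 1% DMSO final; Schedule: 16 min reaction at room temperature; Measured by: red resorufin fluorescence at 544/590 nm excitation/emission.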
# PMI act – activators of human PMI, primary screen, biochemical, fluorescence intensity, near-Km mannose 6-phosphate. Mannose-6-phosphate isomerase (Homo sapiens), P34949. purified human PMI, coupled resazurin fluorescence, 20 min; hits give high values; 1 = vehicle control, 0 substrate-free wells. activation factor at 20 µM. hit rate 0.005% among 190,000;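 active = activation factor of 2 or more at 20 µM, relative to plate controls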
# Target sequence (P34949 whole entry, looked up): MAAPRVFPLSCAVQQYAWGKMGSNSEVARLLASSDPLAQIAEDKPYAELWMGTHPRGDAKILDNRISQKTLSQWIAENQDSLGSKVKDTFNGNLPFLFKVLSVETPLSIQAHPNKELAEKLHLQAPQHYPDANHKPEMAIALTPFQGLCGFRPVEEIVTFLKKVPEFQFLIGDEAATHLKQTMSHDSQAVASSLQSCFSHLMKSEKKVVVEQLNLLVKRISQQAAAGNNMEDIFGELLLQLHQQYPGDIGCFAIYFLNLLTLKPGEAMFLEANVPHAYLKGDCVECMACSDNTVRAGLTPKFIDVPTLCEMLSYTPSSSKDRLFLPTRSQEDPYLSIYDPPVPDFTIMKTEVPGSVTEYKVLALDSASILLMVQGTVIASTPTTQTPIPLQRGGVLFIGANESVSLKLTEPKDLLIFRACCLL
# Diaphorase inh – diaphorase inhibitors and chemical oxidizers, primary screen, counter-screen for diaphorase-coupled primary assays, biochemical, uHTS, resorufin fluorescence | hit rate 0.69% among 190,000 | diaphorase resazurin-to-resorufin fluorescence, NADH, 16 min; bacterial (C. kluyveri) enzyme, not human | inhibition, % at 20 µM | AID 1217, 2008;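 active = primary screen inhibition at 20 µM above a set limit, cut at about 50% in these data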;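 note: plate controls were DMSO with full reaction for no effect and wells lacking NADH for full effect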
#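 System: Diaphorase enzyme from Clostridium kluyveri | Amount: Enzyme working solution with 0.14 U/mL diaphorase | Benchmarks: No-NADH positive control and DMSO neutral control | Signal: Fluorescence of resorufin formed from resazurin, Ex 544/Em 590 nm | Schedule: 16-min room-temperature incubation before reading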
# DTT redox prof – compounds producing H2O2 with reducing agent – biochemical, NIH compound library profiling, artefact control for MLSCN library redox annotation, primary screen | DTT-dependent redox cycling H2O2, phenol red/HRP absorbance; 100% = 100 µM peroxide control, 0% = buffer | hit rate 0.03% among 200,000 | AID 878, 2007 | activation, % at 10 µM;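 active = activation of at least 50% relative to the plate's high and low controls in the primary single-dose screen; inactive = activation below 50%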;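 note: compound incubated with DTT at 0.8 mM final as the reducing agent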
# PMI act hi M6P – human PMI activators, high substrate, primary screen, biochemical, fluorescence intensity, near-saturating mannose 6-phosphate; Mannose-6-phosphate isomerase (Homo sapiens), P34949; coupled PMI enzyme assay, resazurin fluorescence, 20 min; hits give high values; 1 = untreated enzyme, 0 = substrate-free blank; activation factor at 20 µM; hit rate 0.34% among 190,000;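 active = activation factor of 2 or more at 20 µM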
#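 Material: human phosphomannose isomerase with PGI, G6PDH, diaphorase coupling enzymes. Quantity: 15 ng/mL PMI. Medium: HEPES pH 7.4 buffer with MgCl2 and Tween-20. Reagent: Near-saturating mannose-6-phosphate, 1.0 mM. Compound: 20 µM single dose. Times: enzyme reaction with compound 20 min at room temperature. Detection: resorufin fluorescence at Ex 544/Em 590 nm.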
# Numbers without * were called inactive; . = no result given. An excerpt weighted towards active compounds, which were near 1.1% of everything screened.
SMILES,G6PDH counter,Diaph act CS,PMI act,Diaphorase inh,DTT redox prof,PMI act hi M6P
CCOc1ccccc1Nc1nnc(SCC(=O)Nc2cccc(S(=O)(=O)NC3=NCCCCC3)c2)s1,-1,0.8,0.9,18,0,0.9
CN(C)c1ccc(N=Cc2ccco2)cc1,28,0.5,0.6,48,0,0.4
O=C(O)c1ccc2nc(-c3ccco3)c(-c3ccco3)nc2c1,43,0.2,1.3,84*,0,0.9
CNc1oc(-c2cccs2)nc1S(=O)(=O)c1ccccc1,1,1,1.4,2,-1,1.1
S=c1nc(SCc2ccccc2)[nH]c2ccccc12,5,0.1,0.9,87*,0,0.9
COC(=O)c1cc(C(=O)OC)[nH]n1,22,1,1.2,1,0,1.1
Oc1ccc(CNc2ccccc2)c2cccnc12,25,0.1,0.5,86*,-1,0.3
CCOc1ccc(NC(=S)N(CCc2c(C)[nH]c3ccccc23)Cc2ccco2)cc1,16,0.9,1,12,1,0.9
CC(C)Cc1c2c([nH]c(=S)c1C#N)CCCC2,-3,0.8,1.6,16,0,2*
Cc1nnc(NC(=O)CSc2ccc([N+](=O)[O-])cn2)s1,-4,0.9,1.2,12,1,1.1
CCOC1=C/C(=C/c2c(N)n3nc(-c4ccccc4)sc3nc2=O)C=CC1=O,15,0.3,0.8,69*,0,0.7
CC(NC(=O)CSCc1ccccc1Br)c1ccccc1 (configuration not stated),2,0.9,1.1,14,0,1
O=C(Cn1nc(C(F)F)cc1C(F)F)NNC(=S)Nc1ccc(F)cc1,1,0.9,1,6,-2,1
Cc1ccc2cccc(OC(=O)/C=C\c3ccccc3)c2n1,51*,0.7,0.6,26,-1,0.4
Cc1ccc(-n2nc3cc(C)c(N)cc3n2)cc1,25,0.2,0.2,76*,4,0.4
Cc1cc(C)c(NC(=O)c2ccc[n+](Cc3ccc([N+](=O)[O-])cc3)c2)c(C)c1,-6,0.9,1,7,0,1
CC1(CCc2ccccc2)NC(=S)N(c2ccccc2)N1 (configuration not stated),10,0.9,1.5,9,0,2.8*
c1cc2c3c(cccc3c1)C(N1CCCCCC1)=N2,-1,0.9,0.8,10,0,0.9
CC(C)c1nnc(NC(=O)CSc2nnc(-c3ccco3)o2)s1,17,0.9,0.9,7,-1,0.9
O=[N+]([O-])c1cc(/C=N/n2c(-c3ccncc3)n[nH]c2=S)ccc1Cl,12,0.5,1,53*,-2,1
COc1ccccc1/C=C/C(=O)Oc1cccc2cccnc12,16,0.8,0.9,23,-1,0.7
O=C(CN1C(=O)NC2(CCCCCCC2)C1=O)NC1CCCc2ccccc21 (configuration not stated),-11,0.9,0.9,11,0,0.9
COc1ccc(-n2nc3cc(C)c(NC(C)=O)cc3n2)cc1,12,1,1,-3,0,0.9
Cc1cc(=O)n2cccc(O)c2n1,56*,0.4,0.3,63*,0,0.3
O=c1c(-c2ccc(O)cc2)coc2cc(OC3OC(CO)C(O)C(O)C3O)cc(O)c12 (configuration not stated),20,1.1,1.1,-9,1,1
SMILES,G6PDH counter,Diaph act CS,PMI act,Diaphorase inh,DTT redox prof,PMI act hi M6P
NC(=S)n1[nH]c(-c2ccc([N+](=O)[O-])cc2)c(N=Nc2cccc(Cl)c2)c1=O,2,0.5,0.9,51*,-1,1
CC(=O)c1cc(C(=O)N2CCc3c([nH]c4ccccc34)C2C2CCCCC2)[nH]n1 (configuration not stated),11,0.7,0.8,30,-1,0.9
CC(C)[C@H](NS(=O)(=O)c1cccc(Cl)c1)C(=O)OCC(=O)N1CCN(c2ccccc2)CC1,-14,0.9,1.4,8,0,2*
COc1cc(C2CC(=O)N3CN(c4ccccc4C)CSC3=C2C#N)cc(OC)c1OC (configuration not stated),25,0.4,1,59*,-1,0.9
Cc1ccc(/C=N/n2c(-c3ccncc3)n[nH]c2=S)cc1,5,0.4,0.3,60*,0,0.6
CCOC(=O)C1CCCN(C(=O)c2ccc(Cl)c(S(=O)(=O)N3CCCCCC3)c2)C1 (configuration not stated),-4,1.1,1.2,-11,1,1.2
O=C(Cn1nc(C(F)F)cc1C(F)F)NNC(=S)Nc1ccc([N+](=O)[O-])cc1,8,0.5,0.9,52*,0,1.1
CC(=O)NCCOc1nc(N(C)C)nc(N2CCCCC2)n1,10,0.9,1,8,0,1
Cc1ccccc1NCc1ccc(O)c2ncccc12,26,0.1,0.4,92*,0,0.2
O=C(O)CCc1ncc(C(F)(F)F)cc1Cl,0,1,1.1,2,-3,1.1
CCOc1ccc2nnc(-c3ccc(Br)cc3)n2n1,4,1,1.1,-4,2,1.1
CNc1ccc(Br)cc(C(=O)/C=C/c2ccc(OC)cc2OC)c1=O,21,0.6,0.9,42,0,0.8
COc1ccc(S(=O)(=O)Nc2cc(Sc3ncn[nH]3)c(O)c3ccccc23)cc1,54*,0.8,0,20,1,0.3
CCOc1ccc(C2=Nn3c(nnc3-c3ccccc3OC)SC2)cc1,7,0.8,1.1,15,2,1
O=c1[nH]c2ccc(N=Cc3c(O)ccc4cc(Br)ccc34)cc2[nH]1,8,0.4,0.4,55*,1,0.3
Cc1cccc(N2CCc3c2nc2ccc(Br)cc2c3N)c1,7,0.2,0.3,78*,1,0.4
Cc1cc(Br)ccc1-n1[nH]c(C)c(C=Nc2cccc3nsnc23)c1=O,15,0.4,0.5,61*,-1,0.3
CCOC(=O)c1c(C)oc2c1c(CN1CCN(CCO)CC1)c(O)c1ccccc12,48,0.4,0.4,61*,0,0.2
